Where a name gives a salt, the structure may show the parent alone. Active and inactive are the calls of the source. The calls are words filed in the database; no cut-off is given here.
Key:
[1] = species: Homo sapiens; experiment: Inhibition of P-gp in human MCF7/ADR cells assessed as increase in intracellular Rh123 accumulation after 1 hr by flow cytometry; assay type: cell-based
Procedure, shortened: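 Exponentially growing MCF-7/ADR cells (3 × 10^5/mL) loaded with Rh123 (5 μM) with or without modulator (5, 10, 20 μM) or verapamil (10 μg/mL), 1 h at 37 °C. Rh123 accumulation (%) by flow cytometry, excitation 488 nm, emission through 530 nm filter; untreated cells as negative control. Mean ± SD of three independent experiments.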

[2] = species: Homo sapiens; experiment: Inhibition of P-gp in human MCF7/ADR cells assessed as increase in intracellular Rh123 accumulation by measuring increase in fluorescence intensity after 24 hrs by fluorescence microscopic analysis; assay type: cell-based
Procedure, shortened: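 Rh123 (5 μM)-exposed MCF-7/ADR cells, untreated or treated with modulator (10 μM) or verapamil (10 μg/mL), photographed by fluorescence microscopy after 24 h.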

[3] = species: Homo sapiens; conditions: 10 ug/ml
[4] = tested on: MCF7; experiment: Increase in adriamycin accumulation in human MCF7 cells at 10 ug/ml after 1 hr by flow cytometry; assay type: functional, cell-based
Procedure, shortened: (§1)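 4 × 10^5 MCF-7 or MCF-7/ADR cells incubated 1 h at 37 °C with 10.0 μM adriamycin alone or with modulator (5, 10, 20 μM) or verapamil (10 μg/mL); washed twice in ice-cold PBS. Adriamycin accumulation (%) by flow cytometry relative to untreated cells. Mean ± SD, three independent experiments.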

[5] = tested on: MCF7; experiment: Cytotoxicity against human MCF7 cells after 48 hrs by MTT assay; assay type: functional, cell-based; conditions: MCF7, 48 h
Procedure, shortened: (§2)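 Cells seeded at 5000−10 000 per well, preincubated 12 h at 37 °C, 5% CO2, then exposed to a range of concentrations for 48 h. MTT added, absorbance read at 570 nm after 4 h; percent growth inhibition used to derive IC50. Adriamycin as positive control.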

[6] = tested on: A549; experiment: Cytotoxicity against human A549 cells after 48 hrs by MTT assay; assay type: functional, cell-based; conditions: A549, 48 h; procedure, shortened: as §2
[7] = tested on: A2780; experiment: Cytotoxicity against human A2780 cells after 48 hrs by MTT assay; assay type: functional, cell-based; conditions: A2780, 48 h; procedure, shortened: as §2
[8] = species: Homo sapiens; experiment: Inhibition of P-gp in human MCF7/ADR cells assessed as increase in intracellular accumulation of adriamycin after 1 hr by flow cytometry; assay type: cell-based; procedure, shortened: as §1
[9] = tested on: NCI/ADR-RES; experiment: Cytotoxicity against human MCF7/ADR cells after 48 hrs by MTT assay; assay type: functional, cell-based
Procedure, shortened: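 MTT format as for parental lines: 48 h exposure to various concentrations in ADM-selected P-gp-overexpressing MCF-7/ADR cells, absorbance at 570 nm after 4 h MTT, IC50 from percent growth inhibition.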

[10] = tested on: MCF7; experiment: Increase in adriamycin accumulation in human MCF7 cells at 20 uM after 1 hr by flow cytometry; assay type: functional, cell-based; procedure, shortened: as §1
[11] = species: Homo sapiens; experiment: Inhibition of P-gp in human MCF7/ADR cells assessed as increase in intracellular accumulation of adriamycin by measuring increase in fluorescence intensity at 10 uM after 24 hrs by fluorescence microscopic analysis; assay type: cell-based
Procedure, shortened: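 MCF-7/ADR cells imaged by fluorescence microscopy for adriamycin fluorescence after 24 h incubation with or without modulator (10 μM) or verapamil (10 μg/mL); untreated cells as negative control.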

[12] = species: Homo sapiens; experiment: Inhibition of P-gp in human MCF7/ADR cells assessed as potentiation of adriamycin-induced cytotoxicity by measuring fold reduction in adriamycin IC50 at 5 uM after 48 hrs by MTT assay relative to adriamycin alone; assay type: cell-based
Procedure, shortened: (§3)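 MCF-7/ADR (ADM-selected, P-gp-overexpressing) and MCF-7 cells given graded adriamycin with or without modulator (5 or 10 μM) or verapamil 10 μg/mL for 48 h; MTT read at 570 nm. Reversal fold from adriamycin IC50 alone versus IC50 in combination.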

[13] = species: Homo sapiens; experiment: Inhibition of P-gp in human MCF7/ADR cells assessed as potentiation of adriamycin-induced cytotoxicity by measuring fold reduction in adriamycin IC50 at 10 uM after 48 hrs by MTT assay relative to adriamycin alone; assay type: cell-based; procedure, shortened: as §3

Compound | IC50 [5] | IC50 [6] | IC50 [7] | further results
COc1ccc(CCN(C)CCCC(C#N)(c2ccc(OC)c(OC)c2)C(C)C)cc1OC (configuration not stated) | – | – | – | inhibition [1]: Dose-dependent effect; inhibition [2]: Dose-dependent effect; inhibition [3]: Active; Activity [4]: inactive
COC1=C(c2ccccc2O)C(=O)C=C(c2ccc(O)cc2)C1=O | 16.7 µM | > 40 µM | 8.6 µM | –
COc1ccc(-c2c(OC)cc(-c3ccccc3)c(OC)c2OC)cc1 | > 40 µM | > 40 µM | > 40 µM | –
O=C1C[C@@](O)(c2ccccc2)[C@H](O)c2oc3ccc(O)cc3c21 | > 40 µM | > 40 µM | > 40 µM | –
COC1=C(c2ccc(OC)cc2)C(=O)C=C(c2ccccc2)C1=O | 19.9 µM | 40.1 µM | 3.4 µM | inhibition [1]: Dose-dependent effect; inhibition [2]: Dose-dependent effect; inhibition [8]: Dose-dependent effect; IC50 [9]: 23.5 µM; Activity [10]: inactive; inhibition [11]: Active; fold change (FC) [12]: 1.3; fold change (FC) [13]: 39.1
COc1cc(-c2ccc(O)cc2)c(O)c2oc3cc(O)ccc3c12 | 11.7 µM | 27.8 µM | 14.9 µM | –
COc1cc(-c2ccc(O)cc2)c(O)c2oc3ccccc3c12 | 17.5 µM | > 40 µM | 40.1 µM | –
COc1ccc(-c2cc(OC)c(-c3ccccc3O)c(OC)c2OC)cc1 | > 40 µM | > 40 µM | > 40 µM | –
COc1cc(-c2ccccc2)c(O)c2oc3ccc(O)cc3c12 | 13.4 µM | > 40 µM | 25.1 µM | –
COc1cccc2c1C(=O)c1c(O)c3c(c(O)c1C2=O)C[C@@](O)(C(=O)CO)C[C@@H]3O[C@H]1C[C@H](N)[C@H](O)[C@H](C)O1 [DOXORUBICIN HYDROCHLORIDE] | – | 1.3 µM | 0.5 µM | –
COc1ccc(-c2c(O)cc(-c3ccccc3)c(OC)c2OC)cc1 | > 40 µM | > 40 µM | > 40 µM | –
COc1cc(-c2ccc(O)cc2)c(O)c2oc3ccc(O)cc3c12 | 17.9 µM | > 40 µM | 21.4 µM | –
COc1ccc(-c2cc(OC)c(-c3ccccc3)c(OC)c2O)cc1 | 38.5 µM | 12.5 µM | > 40 µM | –
